Data taken from ChEMBL document CHEMBL1149793, “1,8-Naphthyridines VI. Synthesis and anti-inflammatory activity of 5-(alkylamino)-N,N-diethyl[1,2,4]triazolo[4,3-a][1,8]naphthyridine-6-carboxamides with a new substitution pattern on the triazole ring” (2008).

Experiments:
Type in all cases: functional
Rattus norvegicus [1] = assay: Antiinflammatory activity against carrageenan-induced edema in Sprague-Dawley rat at 25 mg/kg, po
Procedure, shortened: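 Oral gavage dosing as a homogenized suspension in 0.5% carboxymethylcellulose (1 mL/100 g); controls got vehicle; indomethacin 6 mg/kg p.o. positive control. After 60 min, 0.1 mL 1% carrageenan in saline injected into the right hind plantar surface. Paw volume read by water displacement to the lateral malleolus at injection and 2 h later; the difference is edema. % inhibition vs controls; Student's t-test.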

Mus musculus = assay: Analgesic activity against acetic acid-induced writhing in mouse at 3.12 mg/kg
Rattus norvegicus [2] = assay: Antiinflammatory activity against carrageenan-induced edema in Sprague-Dawley rat at 200 mg/kg, po
Procedure, shortened: (§1)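 Rats were dosed orally by gastric intubation with a homogenized suspension in 0.5% carboxymethylcellulose (1 mL/100 g); controls received vehicle alone. After 60 min, 0.1 mL of 1% carrageenan in saline was injected into the plantar surface of the right hind paw. Paw volume was measured by water displacement at injection and 2 h later. Edema was taken as the difference, with % inhibition versus controls (mean ± SD, Student's t-test).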

Rattus norvegicus [3] = assay: Antiinflammatory activity against carrageenan-induced edema in Sprague-Dawley rat at 100 mg/kg, po; procedure, shortened: as §1
Rattus norvegicus [4] = assay: Antiinflammatory activity against carrageenan-induced edema in Sprague-Dawley rat at 50 mg/kg, po; procedure, shortened: as §1
Rattus norvegicus [5] = assay: Antiinflammatory activity against carrageenan-induced edema in Sprague-Dawley rat at 6 mg/kg, po; procedure, shortened: as §1

CCN(CC)C(=O)c1c(NCC(C)C)c2cccnc2n2c(C(C)C)nnc12 was tested, and the inhibition in vivo at 25 mg/kg (Rattus norvegicus [1]) was 61%.
CCN(CC)C(=O)c1c(N2CCN(C)CC2)c2cccnc2n2c(C(C)C)nnc12 was tested, and the Activity (Mus musculus) was 85%.
For CCc1nnc2c(C(=O)N(CC)CC)c(N(CC)C(=O)c3cccnc3)c3cccnc3n12, the inhibition in vivo at 200 mg/kg (Rattus norvegicus [2]) was 51% and the inhibition in vivo at 100 mg/kg (Rattus norvegicus [3]) was 31%.
CCN(CC)C(=O)c1c(N(CC(C)C)C(C)=O)c2cccnc2n2c(C(C)C)nnc12 showed an inhibition in vivo at 200 mg/kg (Rattus norvegicus [2]) of 5%.
CCOC(=O)Cc1nnc2c(C(=O)N(CC)CC)c(NCC(C)C)c3cccnc3n12 gave an inhibition in vivo at 200 mg/kg (Rattus norvegicus [2]) of 65%, an inhibition in vivo at 100 mg/kg (Rattus norvegicus [3]) of 35% and an inhibition in vivo at 50 mg/kg (Rattus norvegicus [4]) of 21%.
CCN(CC)C(=O)c1c(NCC(C)C)c2cccnc2n2c(C(=O)N(CC)CC)nnc12 gave an inhibition in vivo at 200 mg/kg (Rattus norvegicus [2]) of 60% and an inhibition in vivo at 100 mg/kg (Rattus norvegicus [3]) of 30%.
Compound CCCN(CCC)C(=O)c1nnc2c(C(=O)N(CC)CC)c(NCC(C)C)c3cccnc3n12 has an inhibition in vivo at 200 mg/kg (Rattus norvegicus [2]) of 35%.
With CCCCNc1c(C(=O)N(CC)CC)c2nnc(CC(=O)NCC(C)C)n2c2ncccc12 the inhibition in vivo at 200 mg/kg (Rattus norvegicus [2]) was 0%.
For CCN(CC)C(=O)c1c(NCC(C)C)c2cccnc2n2c(CC(=O)Nc3nccs3)nnc12, the inhibition in vivo at 200 mg/kg (Rattus norvegicus [2]) was 18%.
In the case of CCOC(=O)C(C)c1nnc2c(C(=O)N(CC)CC)c(NCC(C)C)c3cccnc3n12 (stereo not given), the inhibition in vivo at 200 mg/kg (Rattus norvegicus [2]) is reported as 12%.
CCN(CC)C(=O)c1c(NCC(C)C)c2cccnc2n2c(CC(=O)NCC(C)C)nnc12 gave an inhibition in vivo at 200 mg/kg (Rattus norvegicus [2]) of 18%.
Compound CCOC(=O)c1nnc2c(C(=O)N(CC)CC)c(NCC(C)C)c3cccnc3n12 has an inhibition in vivo at 200 mg/kg (Rattus norvegicus [2]) of 20%.
CCNc1c(C(=O)N(CC)CC)c2nnc(C(C)C)n2c2ncccc12 was tested, and the inhibition in vivo at 25 mg/kg (Rattus norvegicus [1]) was 61%.
In the case of CCN(CC)C(=O)c1c(Cl)c2cccnc2n2c(C(=O)N(C(C)C)C(C)C)nnc12, the inhibition in vivo at 200 mg/kg (Rattus norvegicus [2]) is reported as 30%.
CCNc1c(C(=O)N(CC)CC)c2nnc(CC(=O)OCC)n2c2ncccc12 gave an inhibition in vivo at 200 mg/kg (Rattus norvegicus [2]) of 0%.
Compound COc1ccc2c(c1)c(CC(=O)O)c(C)n2C(=O)c1ccc(Cl)cc1 [INDOMETHACIN] has an inhibition in vivo at 6 mg/kg (Rattus norvegicus [5]) of 92%.
